# UPR XBP1 act: activators of adaptive XBP1 UPR arm, primary screen, cell-based, CHO-XBP1 luciferase reporter, luminescence, uHTS; 0.33% of 330,000 active; IRE1-XBP1 UPR activation; percent of tunicamycin response, DMSO as zero; activation, % at 20 µM;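 active = versus positive control, 20 µM dose yields 30% or more activation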
#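 Material: CHO-XBP1 cells stably carrying IRE1-XBP1-driven luciferase reporter / Amount: 1000 cells per well / Compound: 20 µM, 1% DMSO / Times: 6 h treatment, 37 °C / Detection: luciferase luminescence / Measure: % activation of reporter signal versus tunicamycin and DMSO controls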
# TLR9-MyD88 block: inhibitors of TLR9-MyD88 association in cells, primary screen, cell-based, CHO, BLA complementation, fluorescence; CCF4 FRET ratio; 0.21% of 340,000 active; inhibition, % at 4.98 µM; Toll-like receptor 9 (Homo sapiens) + Myeloid differentiation primary response protein …;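 active = inhibition above the mean over all tested compounds plus 3 SD, cut at about 21% in these data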
# TLR4 MyD88 comp: inhibitors of TLR4-MyD88 association in cells, primary screen, cell-based, HeLa CL3-4, BLA complementation, FRET ratio; AID 861, 2007; inhibition, % at 8.4 µM; 0.18% of 200,000 active; HeLa CL3-4 TLR4/MyD88 BLA complementation; in the data active = inhibition above about 25%
# CHOP inhibitor: inhibitors of CHOP promoter induction, primary screen, cell-based, unfolded protein response, luciferase reporter; inhibition, % at 10 µM; 3.8% of 220,000 active; CHO-K1 CHOP-promoter luciferase, tunicamycin-induced, 15-18 h;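 active = compounds that reduced the stress-induced luciferase reporter signal by more than about 70% of percent inhibition, limit read from the data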
# NOD2 RIPK2 PPI: NOD2-RIPK2 binding disruptors in cells, primary screen, fluorescence, CHO cells, BLA complementation. Receptor-interacting serine/threonine-protein kinase 2 (Homo sapiens), O43353. CCF4 ratio. inhibition, % at 4.98 µM. 0.38% of 360,000 active. AID 624267, 2012; in the data active = inhibition above about 21%
# UPR CHOP act: activators of apoptotic CHOP UPR arm, primary screen, cell-based, CHO-CHOP luciferase reporter, luminescence, uHTS | UPR activation; percent of tunicamycin response over DMSO baseline | activation, % at 10 µM | 0.34% of 330,000 active;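 active = at 10 µM dose, activation of 40% or more, normalized to positive control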
#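 assay system = CHO CHOP reporter cells | amount = 500 CHO-CHOP cells per well | buffer or medium = F12 with 10% FBS | incubation = 16-18 h cell attachment, then 6 h compound exposure, 37 °C | detection = luminescence read with Steady-Glo | read-out = percent activation relative to tunicamycin control | controls = tunicamycin high control, DMSO low control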
# NOD2-RIPK2 conf: NOD2-RIPK2 binding disruptors, retest, confirmation, fluorescence, CHO cells, BLA complementation, triplicate | CCF4 FRET | inhibition, % at 4.98 µM | shares compounds with NOD2 RIPK2 PPI | 70% of 1,200 active | AID 624370, 2012;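 active = mean inhibition across replicates above a set limit taken from the earlier primary screen, cut at about 21% in these data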
# BLA counter: NOD2-RIPK2 counterscreen BLA reporter activity; shares compounds with NOD2 RIPK2 PPI; CHO BLA reporter, CCF4 FRET ratio; inhibition, % at 4.98 µM; 57% of 1,200 active;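 active = mean inhibition above the low-control mean inhibition plus three low-control SD, cut at about 11% in these data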
# A number is an active result; - = inactive; . = no result shown. The sample as a whole holds a higher share of hits than the screen did.
SMILES,UPR XBP1 act,TLR9-MyD88 block,TLR4 MyD88 comp,CHOP inhibitor,NOD2 RIPK2 PPI,UPR CHOP act,NOD2-RIPK2 conf,BLA counter
CCOC(=O)c1cc(C#N)c(SCC(=O)OC)[nH]c1=O,-,-,.,-,-,-,.,.
O=C1OCCN1C(=O)[C@H]1[C@H](c2ccc(Cl)cc2)C(c2cccc(Cl)c2)=NN1c1ccccc1,-,-,-,-,-,-,.,.
Cc1cc(OCC(=O)Nc2cccc(S(=O)(=O)NC3=NCCCCC3)c2)ccc1Cl,-,-,-,-,40,-,-,-
Cc1onc(-c2ccccc2)c1C(=O)Nc1nnc(COc2ccc(Cl)cc2)s1,-,-,-,88.7,35.6,-,-,-
COc1ccc2cc(CNCCOCCOCCNCc3ccc4cc(OC)ccc4c3)ccc2c1,.,-,.,.,-,.,.,.
Cc1ccc(CNC(=O)CCc2c(C)nn(-c3ccc(N4CCOCC4)nn3)c2C)cc1,-,-,.,.,-,-,.,.
CSCC[C@H](NC(=O)N1CCn2c1nc1ccccc12)C(=O)NCc1ccco1,-,-,.,.,-,-,.,.
COc1ccccc1C(=O)n1nc(-c2ccccc2)nc1NCc1ccco1,-,-,-,-,30,-,-,16
CC(C)=CCc1c2c(c3occ(-c4ccc(O)c(O)c4)c(=O)c3c1O)C=CC(C)(C)O2,.,-,.,.,-,.,.,.
O=C1OCCN1C(=O)[C@H]1[C@H](c2ccc(F)cc2)C(c2cccc(Cl)c2)=NN1c1ccccc1,-,-,.,.,28,-,-,44
CC1(C(=O)NS(=O)(=O)C2CC2)CCN(C(=O)c2cc(F)cc(F)c2)C1 (centres undefined),.,.,.,.,-,.,.,.
O=C(Nc1ccc2c(c1)OCCO2)C(C1CC1)n1c(=O)c(-c2cc3ccccc3[nH]2)nc2ccccc21 (centres undefined),.,.,.,.,45,.,38,61
CCC(CC)C(=O)N(C)c1c(C)nc2c(OCc3ccc(Cl)cc3)cccn12,.,.,.,.,-,.,.,.
CN(/N=C/c1ccc(N(C)C)cc1)C1=NS(=O)(=O)c2ccccc21,-,-,.,.,-,-,.,.
CC(=O)Nc1cccc(S(C)(=O)=O)c1,-,-,-,-,21.3,-,-,-
COC(=O)C1=CN(c2ccc(Oc3ccccc3)cc2)C(N)=C(C#N)C1c1ccc(-c2ccccc2)cc1 (centres undefined),.,.,.,.,-,.,.,.
O=c1[nH]c2cc3c(cc2cc1CN(Cc1nnnn1CC1CCCO1)C1CCCC1)OCO3 (centres undefined),-,-,-,-,39,-,-,-
CC1C/C(=C/c2ccco2)C(=O)/C(=C/c2ccco2)C1 (centres undefined),-,.,-,-,.,-,.,.

# Source: PubChem
